pEC50, pIC50: −log10 of the molar value. Values after ≈ are worked out from the molar mass of the structure shown.
How the values were obtained:
[1] = biological target: T1, Metabotropic glutamate receptor 5 (Homo sapiens, UniProt P41594); test: Positive allosteric modulation of human mGlu5 expressed in HEK293 cells assessed as calcium mobilization; format: functional, cell-based; conditions: read-out: EC50
Procedure, shortened: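 Calcium mobilization read-out in HEK293 cells stably expressing human mGlu5; PAM EC50 and efficacy as % of maximal glutamate response. Mean±SEM of three or more independent determinations, each in triplicate.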
Target sequence in this assay (P41594 whole entry): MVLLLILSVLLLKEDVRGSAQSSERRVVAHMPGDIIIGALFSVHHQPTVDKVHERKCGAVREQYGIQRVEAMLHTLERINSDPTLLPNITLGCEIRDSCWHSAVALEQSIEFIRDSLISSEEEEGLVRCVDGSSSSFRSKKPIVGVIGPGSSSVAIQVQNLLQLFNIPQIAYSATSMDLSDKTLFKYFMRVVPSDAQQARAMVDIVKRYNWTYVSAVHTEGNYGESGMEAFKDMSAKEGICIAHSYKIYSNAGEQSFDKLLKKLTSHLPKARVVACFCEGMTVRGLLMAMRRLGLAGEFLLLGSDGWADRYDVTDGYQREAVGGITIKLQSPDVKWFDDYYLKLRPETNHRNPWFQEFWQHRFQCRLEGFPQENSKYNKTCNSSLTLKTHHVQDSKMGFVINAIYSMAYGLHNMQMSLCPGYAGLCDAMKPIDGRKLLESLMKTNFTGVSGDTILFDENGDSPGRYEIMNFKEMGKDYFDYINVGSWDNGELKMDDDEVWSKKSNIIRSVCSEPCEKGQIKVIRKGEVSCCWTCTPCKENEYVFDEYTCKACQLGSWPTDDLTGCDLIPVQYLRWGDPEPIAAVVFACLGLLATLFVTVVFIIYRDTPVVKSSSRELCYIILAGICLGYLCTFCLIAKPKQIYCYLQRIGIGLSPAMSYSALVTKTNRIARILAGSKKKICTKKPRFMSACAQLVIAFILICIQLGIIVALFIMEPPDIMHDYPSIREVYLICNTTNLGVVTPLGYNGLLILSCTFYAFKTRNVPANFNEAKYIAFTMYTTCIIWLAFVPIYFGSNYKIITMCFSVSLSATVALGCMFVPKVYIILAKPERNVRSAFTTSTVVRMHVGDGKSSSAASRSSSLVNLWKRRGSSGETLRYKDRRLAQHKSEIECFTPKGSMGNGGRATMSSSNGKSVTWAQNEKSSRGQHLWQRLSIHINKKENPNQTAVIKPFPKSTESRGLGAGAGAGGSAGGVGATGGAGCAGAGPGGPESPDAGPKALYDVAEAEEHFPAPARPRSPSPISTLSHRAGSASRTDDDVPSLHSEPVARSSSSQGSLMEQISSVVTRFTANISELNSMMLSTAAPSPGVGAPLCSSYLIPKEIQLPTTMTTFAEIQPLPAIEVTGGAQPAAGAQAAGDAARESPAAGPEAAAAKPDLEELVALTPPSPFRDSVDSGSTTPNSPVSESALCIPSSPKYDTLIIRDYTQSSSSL

[2] = biological target: T1, Metabotropic glutamate receptor 5; test: Positive allosteric modulation of human mGlu5 expressed in HEK293 cells assessed as calcium mobilization relative to glutamate; format: functional, cell-based
Procedure, shortened: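 Calcium mobilization in HEK293 cells expressing human mGlu5, reported as EC50 and % Glu Max. Mean±SEM of three or more independent determinations, each run in triplicate.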
Target sequence in this assay (P41594 21-1212 limits assumed): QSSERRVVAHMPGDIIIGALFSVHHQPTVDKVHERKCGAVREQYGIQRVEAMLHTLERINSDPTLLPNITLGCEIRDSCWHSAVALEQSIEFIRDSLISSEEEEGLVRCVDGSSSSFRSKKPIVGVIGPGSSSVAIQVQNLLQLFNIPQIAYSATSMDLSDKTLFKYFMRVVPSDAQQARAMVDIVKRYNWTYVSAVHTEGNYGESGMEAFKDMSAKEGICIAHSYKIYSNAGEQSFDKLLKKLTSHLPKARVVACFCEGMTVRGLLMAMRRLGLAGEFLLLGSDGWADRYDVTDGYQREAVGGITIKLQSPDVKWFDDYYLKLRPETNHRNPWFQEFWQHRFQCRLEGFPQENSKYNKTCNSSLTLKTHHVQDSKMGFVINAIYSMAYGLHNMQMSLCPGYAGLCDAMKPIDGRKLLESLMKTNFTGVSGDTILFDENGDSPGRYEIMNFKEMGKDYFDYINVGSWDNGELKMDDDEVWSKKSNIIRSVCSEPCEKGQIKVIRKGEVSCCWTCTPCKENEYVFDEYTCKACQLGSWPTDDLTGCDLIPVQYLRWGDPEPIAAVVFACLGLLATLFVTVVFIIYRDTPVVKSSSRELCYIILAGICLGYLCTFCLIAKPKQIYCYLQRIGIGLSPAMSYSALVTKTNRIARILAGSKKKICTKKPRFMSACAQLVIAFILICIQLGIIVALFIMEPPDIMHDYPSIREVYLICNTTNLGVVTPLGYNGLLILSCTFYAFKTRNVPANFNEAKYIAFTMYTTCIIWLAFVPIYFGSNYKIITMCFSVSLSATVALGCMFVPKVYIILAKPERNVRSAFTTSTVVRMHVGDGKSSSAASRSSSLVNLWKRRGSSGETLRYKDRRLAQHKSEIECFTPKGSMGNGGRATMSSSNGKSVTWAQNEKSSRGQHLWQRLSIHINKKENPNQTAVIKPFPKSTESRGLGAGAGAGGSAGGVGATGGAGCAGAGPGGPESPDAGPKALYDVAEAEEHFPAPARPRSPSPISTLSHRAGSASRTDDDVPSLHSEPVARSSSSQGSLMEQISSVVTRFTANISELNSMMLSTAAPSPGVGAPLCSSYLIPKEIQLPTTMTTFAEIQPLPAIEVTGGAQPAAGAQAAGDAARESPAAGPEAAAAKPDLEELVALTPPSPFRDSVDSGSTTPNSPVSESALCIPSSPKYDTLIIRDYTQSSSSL

[3] = test system: Plasma; test: Fraction unbound in human plasma; format: ADME, cell-free
Procedure, shortened: (§1)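 Plasma protein binding measured in human and rat plasma; readout is fraction unbound.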

[4] = test system: Plasma; test: Fraction unbound in rat plasma; format: ADME, cell-free; procedure, shortened: as §1
[5] = Plasma clearance in Sprague-Dawley rat at 0.2 mg/kg, iv; format: ADME, organism-based
[6] = test system: Plasma; test: Stability in rat plasma after 4 hrs; format: ADME, cell-free
Procedure, shortened: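 Compound incubated in rat plasma at 37 °C for 4 h; stability assessed.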

[7] = Stability in simulated gastric fluid for 1 hr; format: physicochemical; conditions: simulated gi fluid
Procedure, shortened: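 Incubation in simulated gastric fluid at 37 °C for 1 h; decomposition of the external amide assessed.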

[8] = Solubility in simulated gastric fluid; format: ADME; conditions: simulated gi fluid
Procedure, shortened: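 Solubility measured in simulated gastric fluid at 37 °C over 1 h; compound stability was assessed in parallel.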

[9] = Stability in beta cyclodextrin at pH 6 upto 5 days; format: physicochemical; conditions: buffer, pH 6, 120 h
Procedure, shortened: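 Stability of the compound formulated at 4 mg/mL in 20% β-cyclodextrin vehicle, pH 6, monitored for up to five days; percent decomposition of the amide determined.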

[10] = test system: Brain; test: Fraction unbound in rat brain; format: ADME, tissue-based
Procedure, shortened: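 Rat brain unbound fraction obtained from a brain homogenate binding assay.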

[11] = test system: Rattus norvegicus; test: Inhibition of amphetamine-induced hyperlocomotion in oral-dosed Sprague-Dawley rat assessed as reversal of amphtamine-induced effect drug administered 20 mins prior to 1 mg/kg amphetamine challenge; format: functional; conditions: read-out: MED
Procedure, shortened: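 Male Sprague-Dawley rats received a single oral screening dose of 10 mg/kg; full dose-response studies were also run (n = 8/group). Readout is % reversal of amphetamine-induced locomotion relative to vehicle control. Terminal brain and plasma levels were sampled at T90.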

[12] = Drug concentration in Sprague-Dawley rat brain at 30 mg/kg, po after 1 hr; format: ADME, organism-based; conditions: read-out: Drug uptake
Procedure, shortened: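 Rat modified Irwin study: single 30 mg/kg PO dose, with behaviour scored across 30 autonomic and somatomotor endpoints. Brain concentration measured 1.0 h post-dose. Unbound brain level estimated.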

[13] = test system: Rattus norvegicus; test: Toxicity in Sprague-Dawley rat assessed as alteration in behavior across 30 distinct autonomic and somatomotor endpoints at 30 mg/kg, po; format: organism-based; conditions: in vivo
Procedure, shortened: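 Modified Irwin screen in rats given a single 30 mg/kg oral dose; 30 autonomic and somatomotor endpoints scored for behavioral change; brain concentration sampled 1.0 h post-dose.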

[14] = test system: Brain; test: Drug concentration in Sprague-Dawley rat brain at 56.6 mg/kg, po; format: ADME, organism-based; conditions: in vivo, read-out: Drug uptake
[15] = test system: Rattus norvegicus; test: Toxicity in Sprague-Dawley rat assessed as decreased motor activity at 56.6 mg/kg, po; format: organism-based; conditions: in vivo
Procedure, shortened: (§2)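 Rats dosed orally at 56.6 mg/kg and observed over 6.0 h. Behavior scored on a modified Racine scale, including motor activity and coordination. Brain concentration measured.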

[16] = test system: Rattus norvegicus; test: Toxicity in Sprague-Dawley rat assessed as decreased motor coordination at 56.6 mg/kg, po; format: organism-based; conditions: in vivo; procedure, shortened: as §2
[17] = biological target: Metabotropic glutamate receptor 5 (Rattus norvegicus, UniProt P31424); test: Positive allosteric modulation of rat mGlu5 assessed as calcium mobilization by cell-based assay; format: functional
[18] = biological target: Metabotropic glutamate receptor 5 (Rattus norvegicus) (UniProt P31424); test: Positive allosteric modulation of rat mGlu5 assessed as calcium mobilization by cell-based assay relative to glutamate; format: functional
[19] = biological target: Cytochrome P450 2C9 (Homo sapiens, UniProt P11712); test: Inhibition of CYP2C9 (unknown origin); format: ADME
[20] = biological target: Cytochrome P450 3A4 (Homo sapiens, UniProt P08684); test: Inhibition of CYP3A4 (unknown origin); format: ADME
[21] = biological target: T2, Cytochrome P450 1A2 (Homo sapiens, UniProt P05177); test: Inhibition of CYP1A2 (unknown origin); format: ADME
T2 sequence (P05177 whole entry): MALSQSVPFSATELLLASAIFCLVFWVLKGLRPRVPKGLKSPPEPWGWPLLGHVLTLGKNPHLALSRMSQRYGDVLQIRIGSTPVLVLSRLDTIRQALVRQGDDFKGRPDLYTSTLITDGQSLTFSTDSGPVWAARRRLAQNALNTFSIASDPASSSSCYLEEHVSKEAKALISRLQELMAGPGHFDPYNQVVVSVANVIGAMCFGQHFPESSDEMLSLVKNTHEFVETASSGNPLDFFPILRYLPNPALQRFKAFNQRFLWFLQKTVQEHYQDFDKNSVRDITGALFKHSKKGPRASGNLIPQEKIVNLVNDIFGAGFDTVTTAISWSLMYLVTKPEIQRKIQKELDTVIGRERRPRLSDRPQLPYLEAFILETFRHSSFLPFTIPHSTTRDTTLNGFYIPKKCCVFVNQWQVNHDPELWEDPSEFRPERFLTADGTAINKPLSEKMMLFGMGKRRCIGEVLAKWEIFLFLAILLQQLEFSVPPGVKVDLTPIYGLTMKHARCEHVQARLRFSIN

[22] = biological target: Cytochrome P450 2D6 (Homo sapiens, UniProt P10635); test: Inhibition of CYP2D6 (unknown origin); format: ADME
[23] = Plasma clearance in Sprague-Dawley rat at 2.5 mg/kg, iv and 10 mg/kg, po; format: ADME, organism-based
[24] = Volume of distribution at steady state in Sprague-Dawley rat at 2.5 mg/kg, iv and 10 mg/kg, po; format: ADME, organism-based; conditions: in vivo, read-out: Vdss
[25] = Elimination half life in Sprague-Dawley rat at 2.5 mg/kg, iv and 10 mg/kg, po; format: ADME, organism-based; conditions: in vivo, read-out: beta t1/2 (converted)
Procedure, shortened: (§3)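 Discrete PK in male Sprague-Dawley rats. Oral arm: 10 mg/kg PO in 20% β-CD at 1 mg/mL. Plasma sampled to 8 h, giving Cmax, Tmax and AUC0-8h. Absolute oral bioavailability derived against the IV arm.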

[26] = AUC (0 to 8 hrs) in Sprague-Dawley rat plasma at 2.5 mg/kg, iv and 10 mg/kg, po; format: ADME, organism-based; procedure, shortened: as §3
[27] = test system: Rattus norvegicus; test: Cmax in Sprague-Dawley rat at 2.5 mg/kg, iv and 10 mg/kg, po; format: ADME, organism-based; conditions: in vivo; procedure, shortened: as §3
[28] = test system: Rattus norvegicus; test: Oral bioavailability in Sprague-Dawley rat at 10 mg/kg; format: ADME, organism-based; conditions: in vivo
Procedure, shortened: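 Male Sprague-Dawley rats were dosed orally at 10 mg/kg in 20% β-CD (1 mg/mL) and sampled over 8 h. Cmax, Tmax and AUC0-8h were determined, and absolute %F was calculated against a discrete IV study.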

[29] = biological target: Metabotropic glutamate receptor 1 (Homo sapiens, UniProt Q13255); test: Positive allosteric modulation of mGlu1 receptor (unknown origin) relative to control
[30] = biological target: Metabotropic glutamate receptor 2 (Homo sapiens, UniProt Q14416); test: Positive allosteric modulation of mGlu2 receptor (unknown origin) relative to control
[31] = biological target: Metabotropic glutamate receptor 3 (Homo sapiens, UniProt Q14832); test: Positive allosteric modulation of mGlu3 receptor (unknown origin) relative to control
[32] = biological target: Metabotropic glutamate receptor 4 (Homo sapiens, UniProt Q14833); test: Positive allosteric modulation of mGlu4 receptor (unknown origin) relative to control
[33] = biological target: Metabotropic glutamate receptor 6 (Homo sapiens, UniProt O15303); test: Positive allosteric modulation of mGlu6 receptor (unknown origin) relative to control
[34] = biological target: Metabotropic glutamate receptor 7 (Homo sapiens, UniProt Q14831); test: Positive allosteric modulation of mGlu7 receptor (unknown origin) relative to control
[35] = biological target: Metabotropic glutamate receptor 8 (Homo sapiens, UniProt O00222); test: Positive allosteric modulation of mGlu8 receptor (unknown origin) relative to control
[36] = Plasma clearance in dog at 1 mg/kg, iv and 5 mg/kg, po; format: ADME, organism-based, Canis lupus familiaris
[37] = Volume of distribution at steady state in dog at 1 mg/kg, iv and 5 mg/kg, po; format: ADME, organism-based, Canis lupus familiaris; conditions: in vivo, read-out: Vdss
[38] = Elimination half life in dog at 1 mg/kg, iv and 5 mg/kg, po; format: ADME, organism-based, Canis lupus familiaris; conditions: in vivo
[39] = AUC in dog plasma at 1 mg/kg, iv and 5 mg/kg, po; format: ADME, organism-based, Canis lupus familiaris
[40] = Cmax in dog at 1 mg/kg, iv and 5 mg/kg, po; format: ADME, organism-based, Canis lupus familiaris; conditions: in vivo
[41] = Oral bioavailability in dog at 5 mg/kg; format: ADME, organism-based, Canis lupus familiaris; conditions: in vivo
[42] = biological target: Metabotropic glutamate receptor 5 (Rattus norvegicus) (UniProt P31424); test: Positive allosteric modulation of mGlu5 in rat astrocytes relative to glutamate; format: cell-based

Metabotropic glutamate receptor 5 (Rattus norvegicus), sequence (P31424 21-1203 limits assumed): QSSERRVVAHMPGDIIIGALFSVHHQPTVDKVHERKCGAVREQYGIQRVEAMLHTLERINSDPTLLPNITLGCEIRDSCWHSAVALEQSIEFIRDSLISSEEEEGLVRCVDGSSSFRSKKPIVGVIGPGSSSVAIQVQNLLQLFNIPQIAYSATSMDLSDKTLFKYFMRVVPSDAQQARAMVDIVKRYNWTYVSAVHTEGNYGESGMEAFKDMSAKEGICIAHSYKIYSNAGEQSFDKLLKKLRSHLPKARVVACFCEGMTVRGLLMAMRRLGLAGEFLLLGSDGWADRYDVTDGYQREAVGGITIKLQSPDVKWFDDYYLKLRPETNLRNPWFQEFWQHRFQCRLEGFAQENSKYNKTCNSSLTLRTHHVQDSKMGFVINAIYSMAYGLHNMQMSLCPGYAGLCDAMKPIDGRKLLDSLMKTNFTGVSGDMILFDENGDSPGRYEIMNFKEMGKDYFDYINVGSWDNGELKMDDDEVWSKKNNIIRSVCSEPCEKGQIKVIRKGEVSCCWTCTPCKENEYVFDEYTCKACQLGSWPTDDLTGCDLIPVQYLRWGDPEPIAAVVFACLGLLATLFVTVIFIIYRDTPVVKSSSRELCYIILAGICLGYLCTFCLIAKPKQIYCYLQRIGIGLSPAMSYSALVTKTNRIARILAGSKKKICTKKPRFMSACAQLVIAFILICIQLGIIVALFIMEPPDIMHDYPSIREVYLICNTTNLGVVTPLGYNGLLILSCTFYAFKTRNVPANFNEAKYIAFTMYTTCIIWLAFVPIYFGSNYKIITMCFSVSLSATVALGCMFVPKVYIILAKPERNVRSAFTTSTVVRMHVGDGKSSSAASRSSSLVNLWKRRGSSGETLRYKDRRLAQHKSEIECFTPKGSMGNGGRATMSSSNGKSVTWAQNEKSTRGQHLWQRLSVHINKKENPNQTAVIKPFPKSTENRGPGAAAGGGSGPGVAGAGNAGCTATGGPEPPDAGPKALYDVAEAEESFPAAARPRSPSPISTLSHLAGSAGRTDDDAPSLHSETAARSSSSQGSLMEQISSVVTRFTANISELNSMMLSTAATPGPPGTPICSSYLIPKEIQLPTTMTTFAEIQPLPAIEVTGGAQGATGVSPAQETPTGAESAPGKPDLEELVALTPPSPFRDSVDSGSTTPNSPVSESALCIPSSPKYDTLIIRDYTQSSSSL
Metabotropic glutamate receptor 4, sequence (Q14833 whole entry): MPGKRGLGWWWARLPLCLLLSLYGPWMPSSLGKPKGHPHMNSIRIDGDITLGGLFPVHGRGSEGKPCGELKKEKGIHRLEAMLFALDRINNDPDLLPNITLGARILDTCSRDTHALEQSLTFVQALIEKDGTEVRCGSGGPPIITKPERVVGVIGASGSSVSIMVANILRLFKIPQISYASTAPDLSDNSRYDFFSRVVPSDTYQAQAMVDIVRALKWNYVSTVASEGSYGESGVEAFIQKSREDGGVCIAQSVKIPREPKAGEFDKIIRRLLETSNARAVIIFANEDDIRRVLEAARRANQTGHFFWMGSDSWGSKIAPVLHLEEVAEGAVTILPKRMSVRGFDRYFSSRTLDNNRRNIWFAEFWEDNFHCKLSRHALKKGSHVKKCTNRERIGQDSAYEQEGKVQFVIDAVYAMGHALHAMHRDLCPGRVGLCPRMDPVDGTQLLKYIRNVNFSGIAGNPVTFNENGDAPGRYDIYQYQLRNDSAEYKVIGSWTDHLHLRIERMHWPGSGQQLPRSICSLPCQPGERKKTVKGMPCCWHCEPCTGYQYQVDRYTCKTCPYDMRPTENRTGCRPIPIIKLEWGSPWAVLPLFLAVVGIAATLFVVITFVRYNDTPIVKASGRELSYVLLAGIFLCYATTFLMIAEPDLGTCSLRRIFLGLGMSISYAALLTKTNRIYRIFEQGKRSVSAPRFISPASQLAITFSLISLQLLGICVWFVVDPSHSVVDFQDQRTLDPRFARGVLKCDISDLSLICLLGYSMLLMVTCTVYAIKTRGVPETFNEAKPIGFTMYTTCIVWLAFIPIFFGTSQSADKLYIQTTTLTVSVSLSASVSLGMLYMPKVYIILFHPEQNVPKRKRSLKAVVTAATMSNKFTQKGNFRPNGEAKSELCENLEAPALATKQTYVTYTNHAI
Cytochrome P450 2D6, sequence (P10635 whole entry): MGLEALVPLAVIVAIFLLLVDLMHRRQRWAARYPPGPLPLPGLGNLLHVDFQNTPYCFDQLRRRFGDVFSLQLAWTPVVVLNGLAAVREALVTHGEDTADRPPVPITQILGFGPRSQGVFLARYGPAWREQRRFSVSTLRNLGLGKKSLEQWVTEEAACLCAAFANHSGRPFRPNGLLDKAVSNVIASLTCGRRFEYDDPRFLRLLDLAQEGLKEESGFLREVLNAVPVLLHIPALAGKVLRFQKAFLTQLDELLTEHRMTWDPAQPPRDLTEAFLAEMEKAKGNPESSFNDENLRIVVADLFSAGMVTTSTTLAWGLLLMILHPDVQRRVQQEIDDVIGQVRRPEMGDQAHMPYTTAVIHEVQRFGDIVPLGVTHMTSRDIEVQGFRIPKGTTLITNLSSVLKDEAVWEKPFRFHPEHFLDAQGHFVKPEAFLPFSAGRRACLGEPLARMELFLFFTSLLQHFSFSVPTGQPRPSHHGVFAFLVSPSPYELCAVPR

## CC(=O)N1CCCn2nc(COc3ccccc3)cc21
[1]
  pEC50: 6.44
[2]
  %max: 65%
[3]
  Fu: 0.26
[4]
  Fu: 0.37
[5]
  clearance: 118 mL/min/kg
[6]
  Stability: Stable
[7]
  Stability: Stable
[8]
  solubility: 315 µg/mL (≈ 1160 µM)
[9]
  Stability: Stable
[10]
  Fu: 0.51
[11]
  minimal effective dose: 3 mg/kg
[12]
  concentration at 1 h: 71 µM
[13]
  Activity: Non-toxic
[14]
  concentration: 113 µM
[15]
  Activity: Toxic
[16]
  Activity: Toxic
[17]
  pEC50: 7.22
[18]
  %max: 65%
[19]
  pIC50: < 4.52
[20]
  pIC50: < 4.52
[21]
  pIC50: < 4.52
[22]
  pIC50: < 4.52
[23]
  clearance: 54 mL/min/kg
[24]
  Vd: 3.9 L/kg
[25]
  half-life: 6.5 h
[26]
  AUC(0-t): 3.3 µM·h
[27]
  Cmax: 2.5 µM
[28]
  F: 29%
[29]
  pEC50: < 5.00
[30]
  pEC50: < 5.00
[31]
  pEC50: < 5.00
[32]
  pEC50: < 5.00
[33]
  pEC50: < 5.00
[34]
  pEC50: < 5.00
[35]
  pEC50: < 5.00
[36]
  clearance: 37 mL/min/kg
[37]
  Vd: 1.1 L/kg
[38]
  half-life: < 0.5 h
[39]
  AUC: 0.1 µM·h
[40]
  Cmax: < 0.1 µM
[41]
  bioavailability: < 5%
[42]
  %max: 57%

## CC(=O)N1CCCc2nc(COc3ccccc3)cn21
[1]
  pEC50: 6.11
[6]
  Stability: Unstable

## CC(=O)N1CCCn2nc(CN(C)c3ccccc3)cc21
[1]
  pEC50: 6.15
[2]
  %max: 74%
[3]
  Fu: 0.46
[4]
  Fu: 0.35

## CC(=O)N1CCCn2nc(CN3CCOc4ccccc43)cc21
[1]
  pEC50: 6.14
[2]
  %max: 67%
[3]
  Fu: 0.35
[4]
  Fu: 0.43

## CC(=O)N1CCCc2nc(COc3ccccc3)oc21
[1]
  pEC50: 5.87
[6]
  Stability: Unstable

## CC(=O)N1CCCn2nc(COc3ccccc3F)cc21
[1]
  pEC50: 5.63
[2]
  %max: 60%
[3]
  Fu: 0.17
[4]
  Fu: 0.24
[5]
  clearance: 103 mL/min/kg
[6]
  Stability: Stable
[7]
  Stability: Stable
[9]
  Stability: Stable
